One series concerns VERO cell line. The series is described as follows: Cytotoxicity assay against Vero cell line. Particulars: read-out: cytotoxicity CC50 in VERO cell line; VERO cells, 72 h, resazurin. The format is cell-based, monkey.
Series [1] relates to chloroquine-resistant strain K1 of Plasmodium falciparum. The series is described as follows: In vitro antimalarial assay. The settings on record: for IC50: Plasmodium falciparum, K1, 72 h, read-out: IC50 PfK1; for selectivity index (SI) PfK1: ratio CC50 (VERO)/IC50 (PfK1). The series is classed as cell-based.
Series [2] deals with chloroquine-sensitive strain 3D7 of Plasmodium falciparum. The series is described as follows: In vitro antimalarial assay. The settings on record: for IC50: Plasmodium falciparum, 3D7, 72 h, read-out: IC50 Pf3D7; for selectivity index (SI) Pf3D7: ratio CC50 (VERO)/IC50 (Pf3D7); for activity in CQ-sensitive strain (in words): 3D7. The format is cell-based.
Series [3] concerns Plasmodium yoelii nigeriensis (a multidrug-resistant) parasite. The series is described as follows: In vivo antimalarial assay in Swiss mice. The settings on record: for cure on day 28: cured/treated; for survival on day 28: survivors/treated. The method, boiled down:
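Multidrug-resistant P. yoelii nigeriensis infection in albino Swiss mice, five per group. Test compound given orally at 100 mg/kg daily × 4 days. Reference: α/β-arteether 7.5 mg/kg × 3 days. Untreated infected controls were included. Parasitaemia was assessed by Giemsa-stained smears, with % suppression on day 4 post infection. Survival and cure were followed to day 28, and MST was recorded.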

A short description of series [4]: Cytotoxicity assay against Vero cell line. The series is classed as cell-based, monkey. The settings on record: monkey, Vero cells (monkey kidney cell line).
[5] abbreviates: 100 mg/kg × 4 days, oral, P. yoelii-MDR.
Where [6] appears, read: 7.5 mg/kg × 3 days, reference drug.

With `CC(C)CC(CN1CCOCC1)N(C)c1ccnc2cc(Cl)ccc12` (centres unmarked) [9b, 7-Chloro-N-methyl-N-(4-methyl-1-morpholinopentan-2-yl)quinolin-4-amine], the CC50 (usually the concentration at which the toxic effect on the cells reaches its halfway point) in the series on VERO cell line was determined as 50800 nM. Also, in series [1], the IC50 (usually the concentration at which inhibition is half-maximal) came to 1190 ± 530 nM and the “selectivity index (SI) PfK1” value is reported as 43. In series [2], the IC50 was determined as 1160 ± 260 nM and the “selectivity index (SI) Pf3D7” value is reported as 44.

As to `CC(C)C[C@@H](CN1CCCCC1)N(C)c1ccnc2cc(Cl)ccc12` [9c, (S)-7-Chloro-N-methyl-N-(4-methyl-1-(piperidin-1-yl)pentan-2-yl)quinolin-4-amine], in series [1], the IC50 is 420 ± 230 nM and the “selectivity index (SI) PfK1” value was determined as 166. Besides, in series [2], the IC50 turned out to be 150 ± 140 nM and the “selectivity index (SI) Pf3D7” value turned out to be 463.

`CC(C)C[C@@H](CN1CCCC1)N(C)c1ccnc2cc(Cl)ccc12` [9d, (S)-7-Chloro-N-methyl-N-(4-methyl-1-(pyrrolidin-1-yl)pentan-2-yl)quinolin-4-amine]: in series [3] (100 mg/kg × 4 days, oral), the MST worked out at 9.4 days, the “cure on day 28” value is recorded as 0/5 cured and the “survival on day 28” value is 0/5. Further, the “% suppression on day 4 post infection” value in series [3] (setting [5]) amounted to 99.99%. In addition, in series [1], the IC50 was found to be 180 ± 150 nM and the “selectivity index (SI) PfK1” value came to 261. Also, in series [2], the IC50 is 80 nM and the “selectivity index (SI) Pf3D7” value was found to be 588.

Consider `CCN(CC)C[C@H](CC(C)C)N(C)c1ccnc2cc(Cl)ccc12` [9e, (S)-N^2-(7-Chloroquinolin-4-yl)-N^1,N^1-diethyl-N^2,4-dimethylpentane-1,2-diamine], for which, in series [1], the IC50 worked out at 540 ± 30 nM and the “selectivity index (SI) PfK1” value stood at 112. In addition, in series [2], the IC50 worked out at 230 ± 100 nM and the “selectivity index (SI) Pf3D7” value is recorded as 262.

`CC(C)C[C@@H](CN1CCOCC1)N(C)c1ccnc2cc(C(F)(F)F)ccc12` [9f, (S)-N-Methyl-N-(4-methyl-1-morpholinopentan-2-yl)-7-(trifluoromethyl)quinolin-4-amine]: in series [1], the IC50 came to 2250 ± 770 nM and the “selectivity index (SI) PfK1” value is on record as 30. Also, in series [2], the IC50 was 2720 ± 1440 nM and the “selectivity index (SI) Pf3D7” value amounted to 25.

For `CC(C)C[C@@H](CN1CCCCC1)N(C)c1ccnc2cc(C(F)(F)F)ccc12` [9g, (S)-N-Methyl-N-(4-methyl-1-(piperidin-1-yl)pentan-2-yl)-7-(trifluoromethyl)quinolin-4-amine], in series [1], the IC50 was 2040 ± 400 nM and the “selectivity index (SI) PfK1” value is given as 21. In series [2], the IC50 worked out at 2000 ± 60 nM and the “selectivity index (SI) Pf3D7” value came out at 21.

For `CC(C)C[C@@H](CN1CCCC1)N(C)c1ccnc2cc(C(F)(F)F)ccc12` [9h, (S)-N-Methyl-N-(4-methyl-1-(pyrrolidin-1-yl)pentan-2-yl)-7-(trifluoromethyl)quinolin-4-amine], in series [1], the IC50 was 1600 ± 910 nM and the “selectivity index (SI) PfK1” value came out at 33. Further, in series [2], the IC50 is 1240 nM and the “selectivity index (SI) Pf3D7” value was 42.

With `CCN(CC)C[C@H](CC(C)C)N(C)c1ccnc2cc(C(F)(F)F)ccc12` [9i, (S)-N^1,N^1-diethyl-N^2,4-dimethyl-N^2-(7-(trifluoromethyl)quinolin-4-yl)pentane-1,2-diamine], in series [1], the IC50 amounted to 2500 ± 1030 nM and the “selectivity index (SI) PfK1” value was found to be 21. Further, in series [2], the IC50 was determined as 3800 ± 1050 nM and the “selectivity index (SI) Pf3D7” value came to 14.

`CN(c1ccnc2cc(Cl)ccc12)[C@@H](Cc1ccccc1)CN1CCOCC1` [10a, (S)-7-Chloro-N-methyl-N-(1-morpholino-3-phenylpropan-2-yl)quinolin-4-amine]: in series [1], the IC50 turned out to be 1380 ± 70 nM and the “selectivity index (SI) PfK1” value amounted to 24. In addition, in series [2], the IC50 was found to be 1200 ± 780 nM and the “selectivity index (SI) Pf3D7” value is on record as 28.

As for `CN(c1ccnc2cc(Cl)ccc12)[C@@H](Cc1ccccc1)CN1CCCCC1` [10b, (S)-7-Chloro-N-methyl-N-(1-phenyl-3-(piperidin-1-yl)propan-2-yl)quinolin-4-amine], in series [1], the IC50 stood at 490 ± 150 nM and the “selectivity index (SI) PfK1” value is listed as 142. Further, the IC50 in series [2] was 280 ± 130 nM.

In the case of `CN(c1ccnc2cc(Cl)ccc12)[C@@H](Cc1ccccc1)CN1CCCC1` [10c, (S)-7-Chloro-N-methyl-N-(1-phenyl-3-(pyrrolidin-1-yl)propan-2-yl)quinolin-4-amine], in series [3] (100 mg/kg × 4 days, oral), the MST was 9 days, the “cure on day 28” value is 0/5 cured and the “survival on day 28” value is listed as 0/5. Further, the “% suppression on day 4 post infection” value in series [3] (setting [5]) was determined as 93.99%. In series [1], the IC50 was 100 nM and the “selectivity index (SI) PfK1” value is listed as 577. In series [2], the IC50 is 60 ± 160 nM and the “selectivity index (SI) Pf3D7” value was found to be 963.

For `CCN(CC)C[C@H](Cc1ccccc1)N(C)c1ccnc2cc(Cl)ccc12` [10d, (S)-N^2-(7-Chloroquinolin-4-yl)-N^1,N^1-diethyl-N^2-methyl-3-phenylpropane-1,2-diamine], in series [1], the IC50 was 330 ± 60 nM and the “selectivity index (SI) PfK1” value turned out to be 240. In series [2], the IC50 amounted to 210 ± 110 nM and the “selectivity index (SI) Pf3D7” value was 376.

In the case of `CN(c1ccnc2cc(C(F)(F)F)ccc12)[C@@H](Cc1ccccc1)CN1CCOCC1` [10e, (S)-N-Methyl-N-(1-morpholino-3-phenylpropan-2-yl)-7-(trifluoromethyl)quinolin-4-amine], in series [2], the “activity in CQ-sensitive strain (in words)” value (from here on “activity”) is “inactive” and the IC50 amounted to 3890 ± 500 nM.

On to `CN(c1ccnc2cc(C(F)(F)F)ccc12)[C@@H](Cc1ccccc1)CN1CCCCC1` [10f, (S)-N-Methyl-N-(1-phenyl-3-(piperidin-1-yl)propan-2-yl)-7-(trifluoromethyl)quinolin-4-amine], for which, in series [2], the “activity” value is “inactive” and the 50% inhibitory concentration (IC50) was 1370 ± 520 nM.

For the compound `CN(c1ccnc2cc(C(F)(F)F)ccc12)[C@@H](Cc1ccccc1)CN1CCCC1` [10g, (S)-N-Methyl-N-(1-phenyl-3-(pyrrolidin-1-yl)propan-2-yl)-7-(trifluoromethyl)quinolin-4-amine], in series [3] (100 mg/kg × 4 days, oral), the MST is reported as 7.2 days, the “cure on day 28” value is 0/5 cured and the “survival on day 28” value is given as 0/5. The “% suppression on day 4 post infection” value in series [3] (setting [5]) worked out at 62.30%. In series [1], the IC50 stood at 1770 nM and the “selectivity index (SI) PfK1” value is reported as 22. Further, in series [2], the IC50 came out at 680 ± 160 nM and the “selectivity index (SI) Pf3D7” value is listed as 58.

`CCN(CC)C[C@H](Cc1ccccc1)N(C)c1ccnc2cc(C(F)(F)F)ccc12` [10h, (S)-N^1,N^1-Diethyl-N^2-methyl-3-phenyl-N^2-(7-(trifluoromethyl)quinolin-4-yl)propane-1,2-diamine]: in series [2], the “activity” value is “inactive” and the IC50 was found to be 1750 ± 160 nM.

Take `CN(CCCN1CCCCC1)c1ccnc2cc(Cl)ccc12` [11a, 7-Chloro-N-methyl-N-(3-(piperidin-1-yl)propyl)quinolin-4-amine]: the CC50 in the series with VERO cell line was found to be 107000 nM. Besides, in series [1], the IC50 was determined as 60 ± 40 nM and the “selectivity index (SI) PfK1” value was 1782. In addition, the IC50 in series [2] came to 40 nM.

In the case of `CN(CCCN1CCCC1)c1ccnc2cc(Cl)ccc12` [11b, 7-Chloro-N-methyl-N-(3-(pyrrolidin-1-yl)propyl)quinolin-4-amine], the CC50 in the series on VERO cell line worked out at 80200 nM. Moreover, in series [3] (100 mg/kg × 4 days, oral), the MST came to 8.8 days, the “cure on day 28” value is reported as 0/5 cured and the “survival on day 28” value is listed as 0/5. In addition, the “% suppression on day 4 post infection” value in series [3] (setting [5]) is 99.8%. Further, in series [1], the IC50 was determined as 110 ± 70 nM and the “selectivity index (SI) PfK1” value is reported as 729. In addition, in series [2], the IC50 was 190 nM and the “selectivity index (SI) Pf3D7” value stood at 422.

As to `CN(CCCN1CCOCC1)c1ccnc2cc(C(F)(F)F)ccc12` [11c, N-Methyl-N-(3-morpholinopropyl)-7-(trifluoromethyl)quinolin-4-amine], in series [1], the IC50 stood at 820 ± 60 nM and the “selectivity index (SI) PfK1” value is listed as over 243. Besides, in series [2], the IC50 was 880 ± 280 nM and the “selectivity index (SI) Pf3D7” value was over 227.

Consider `CN(CCCN1CCCC1)c1ccnc2cc(C(F)(F)F)ccc12` [11d, N-Methyl-N-(3-(pyrrolidin-1-yl)propyl)-7-(trifluoromethyl)quinolin-4-amine], for which the CC50 in the series on VERO cell line is 78200 nM. Also, in series [3] (100 mg/kg × 4 days, oral), the MST worked out at 8.8 days, the “cure on day 28” value is 0/5 cured and the “survival on day 28” value is listed as 0/5. Further, the “% suppression on day 4 post infection” value in series [3] (setting [5]) worked out at 99.85%. In addition, in series [1], the IC50 stood at 310 ± 150 nM and the “selectivity index (SI) PfK1” value stood at 252. The IC50 in series [2] was determined as 90 ± 20 nM.

`COc1cc([C@@H]2c3cc4c(cc3[C@H](O)[C@H]3COC(=O)[C@H]23)OCO4)cc(OC)c1OC` [Podophyllotoxin, reference compound] showed a 50% cytotoxic concentration (CC50) at 72 h in series [4] of 4000 nM.

In the case of `CCN(CC)CCCC(C)Nc1ccnc2cc(Cl)ccc12` (centres unmarked) [chloroquine, reference compound], the IC50 in series [1] amounted to 795 ± 150 nM.

Consider `CCO[C@H]1O[C@@H]2O[C@@]3(C)CC[C@H]4[C@H](C)CC[C@@H]([C@H]1C)[C@@]24OO3` [α/β-arteether, reference compound], for which, in series [3] (setting [6]), the “% suppression on day 4 post infection” value came out at 100%, the MST was over 28 days, the “cure on day 28” value is on record as 5/5 cured and the “survival on day 28” value is reported as 5/5.

Source of the values: PMC8158791 (ACS Omega, 2021).
